Reference: ChEMBL document CHEMBL3243977, “Synthesis and antiestrogenic activity of [3,4-dihydro-2-(4-methoxyphenyl)-1-naphthalenyl][4-[2-(1-pyrrolidinyl)ethoxy]-phenyl]methanone, methanesulfonic acid salt” (J Med Chem, 1979)
The source made the active and inactive calls. The calls are words filed in the database; no cut-off is given here.

How the values were obtained:
Mus musculus [1] = assay: Antiestrogenic activity in immature Cox mouse assessed as reduction of uterine wet weight at 300 ug, sc qd for 3 days in presence of 0.3 ug of estrone; type: functional
Method in brief: (§1)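 Immature mice, ten per group, given the agent daily for 3 days by subcutaneous injection or by mouth. The agent went with estrone given subcutaneously (0.3 µg total dose in the table). Subcutaneous doses were in 0.1 mL corn oil, and doses are stated as total dose. Uterine wet weight was taken on day 4 and compared with estrone alone. Reported as mean difference in mg (SE) and % inhibition.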

Mus musculus [2] = assay: Antiestrogenic activity in immature Cox mouse assessed as reduction of uterine wet weight at 100 ug, sc qd for 3 days in presence of 0.3 ug of estrone; type: functional; method in brief: as §1
Mus musculus [3] = assay: Antiestrogenic activity in immature Cox mouse assessed as reduction of uterine wet weight at 30 ug, sc qd for 3 days in presence of 0.3 ug of estrone; type: functional; method in brief: as §1
Mus musculus [4] = assay: Antiestrogenic activity in immature Cox mouse assessed as reduction of uterine wet weight at 10 ug, sc qd for 3 days in presence of 0.3 ug of estrone; type: functional; method in brief: as §1
Mus musculus [5] = assay: Antiestrogenic activity in immature Cox mouse assessed as reduction of uterine wet weight at 3 ug, sc qd for 3 days in presence of 0.3 ug of estrone; type: functional; method in brief: as §1
Mus musculus [6] = assay: Antiestrogenic activity in immature Cox mouse assessed as reduction of uterine wet weight at 1 ug, sc qd for 3 days in presence of 0.3 ug of estrone; type: functional; method in brief: as §1
Mus musculus [7] = assay: Antiestrogenic activity in immature Cox mouse assessed as reduction of uterine wet weight at 300 ug, po qd for 3 days in presence of 0.3 ug of estrone; type: functional; method in brief: as §1
Mus musculus [8] = assay: Antiestrogenic activity in immature Cox mouse assessed as reduction of uterine wet weight at 100 ug, po qd for 3 days in presence of 0.3 ug of estrone; type: functional; method in brief: as §1
Mus musculus [9] = assay: Antiestrogenic activity in immature Cox mouse assessed as reduction of uterine wet weight at 30 ug, po qd for 3 days in presence of 0.3 ug of estrone; type: functional; method in brief: as §1
Mus musculus [10] = assay: Antiestrogenic activity in immature Cox mouse assessed as reduction of uterine wet weight at 300 ug, sc qd for 3 days; type: functional
Mus musculus [11] = assay: Antiestrogenic activity in immature Cox mouse assessed as reduction of uterine wet weight at 100 ug, sc qd for 3 days; type: functional
Mus musculus [12] = assay: Antiestrogenic activity in immature Cox mouse assessed as reduction of uterine wet weight at 30 ug, sc qd for 3 days; type: functional
Mus musculus [13] = assay: Antiestrogenic activity in immature Cox mouse assessed as reduction of uterine wet weight at 10 ug, sc qd for 3 days; type: functional
Mus musculus [14] = assay: Antiestrogenic activity in immature Cox mouse assessed as reduction of uterine wet weight at 3 ug, sc qd for 3 days; type: functional
Mus musculus [15] = assay: Antiestrogenic activity in immature Cox mouse assessed as reduction of uterine wet weight at 1 ug, sc qd for 3 days; type: functional
Rattus norvegicus [16] = assay: Antiuterotropic activity in ovariectomized rat assessed as reduction of uterine weight at 3 ug, po qd for 7 days in presence of 17beta-estradiol (reference value: 268.7 +/- 10.3 mg); type: functional
Rattus norvegicus [17] = assay: Antiuterotropic activity in ovariectomized rat assessed as reduction of uterine weight at 5 ug, po qd for 7 days in presence of 17beta-estradiol (reference value: 268.7 +/- 10.3 mg); type: functional
Rattus norvegicus [18] = assay: Antiuterotropic activity in ovariectomized rat assessed as reduction of uterine weight at 10 ug, po qd for 7 days in presence of 17beta-estradiol (reference value: 268.7 +/- 10.3 mg); type: functional
Rattus norvegicus [19] = assay: Uterotropic activity in ovariectomized rat assessed as increase of uterine weight at 1 ug, sc qd for 7 days; type: functional, Uterus; conditions: in the assay text read “1 mg” for “1 ug”
Method in brief: (§2)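 Ovariectomized adult rats, five per group, treated daily for 7 days, orally or subcutaneously, with the agent in 0.1 mL corn oil. The value is the mean uterine weight in mg of the treated group minus that of the control group (eight animals). Significance was tested by Student's t test (p < 0.05).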

Rattus norvegicus [20] = assay: Uterotropic activity in ovariectomized rat assessed as increase of uterine weight at 0.1 ug, po qd for 7 days; type: functional, Uterus; conditions: in the assay text read “0.1 mg” for “0.1 ug”; method in brief: as §2
Rattus norvegicus [21] = assay: Uterotropic activity in ovariectomized rat assessed as increase of uterine weight at 0.5 ug, po qd for 7 days; type: functional, Uterus; conditions: in the assay text read “0.5 mg” for “0.5 ug”; method in brief: as §2
Rattus norvegicus [22] = assay: Uterotropic activity in ovariectomized rat assessed as increase of uterine weight at 1 ug, po qd for 7 days; type: functional, Uterus; conditions: in the assay text read “1 mg” for “1 ug”; method in brief: as §2
Rattus norvegicus [23] = assay: Postcoital antifertility activity in rat assessed as viable/resorbing fetuses at 5 ug, po qd for 11 days; type: functional, organism-based
Method in brief: (§3)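 Female rats, 4–5 per group, given 11 daily oral or subcutaneous doses starting at the first evidence of breeding. They were killed on day 12 and checked for viable or resorbing fetuses. Results are given as animals pregnant out of animals treated.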

Rattus norvegicus [24] = assay: Postcoital antifertility activity in rat assessed as viable/resorbing fetuses at 5 ug, sc qd for 11 days; type: functional, organism-based; method in brief: as §3
Rattus norvegicus [25] = assay: Postcoital antifertility activity in rat assessed as viable/resorbing fetuses at 1 ug, po qd for 11 days; type: functional, organism-based; method in brief: as §3
Rattus norvegicus [26] = assay: Postcoital antifertility activity in rat assessed as viable/resorbing fetuses at 1 ug, sc qd for 11 days; type: functional, organism-based; method in brief: as §3
Rattus norvegicus [27] = assay: Postcoital antifertility activity in rat assessed as viable/resorbing fetuses at 0.5 ug, po qd for 11 days; type: functional, organism-based; method in brief: as §3
Rattus norvegicus [28] = assay: Postcoital antifertility activity in rat assessed as viable/resorbing fetuses at 0.5 ug, sc qd for 11 days; type: functional, organism-based; method in brief: as §3

For `COc1ccc(C2=C(C(=O)c3ccc(OCCN4CCCC4)cc3)c3ccccc3CC2)cc1.CS(=O)(=O)O` [TRIOXIFENE MESYLATE], the “inhibition (INH)” value (Mus musculus [1]) was 44.1%, the “inhibition (INH)” value (Mus musculus [2]) was 53.5% and the “inhibition (INH)” value (Mus musculus [3]) was 25.9%. For the same compound, the “inhibition (INH)” value (Mus musculus [4]) was 22.8%, the “inhibition (INH)” value (Mus musculus [5]) was 12.7% and the “inhibition (INH)” value (Mus musculus [6]) was 0%. For the same compound, the “inhibition (INH)” value (Mus musculus [7]) was 52.3%, the “inhibition (INH)” value (Mus musculus [8]) was 49.2% and the “inhibition (INH)” value (Mus musculus [9]) was 31.1%. It also gave an Activity (Mus musculus [10]) of 19.1 mg, an Activity (Mus musculus [11]) of 24.2 mg and an Activity (Mus musculus [12]) of 21.2 mg. It also gave an Activity (Mus musculus [13]) of 34 mg, an Activity (Mus musculus [14]) of 28.8 mg and an Activity (Mus musculus [15]) of 8.6 mg. For the same compound, the Activity (Rattus norvegicus [16]) was 231.7 mg, the Activity (Rattus norvegicus [17]) was 222.3 mg and the Activity (Rattus norvegicus [18]) was 200.9 mg. It also gave an Activity (Rattus norvegicus [19]) of 66.8 mg, an Activity (Rattus norvegicus [20]) of 35 mg and an Activity (Rattus norvegicus [21]) of 54.9 mg. For the same compound, the Activity (Rattus norvegicus [22]) was 58.7 mg, the Activity (Rattus norvegicus [23]) was “Active” and the Activity (Rattus norvegicus [24]) was “Active”. For the same compound, the Activity (Rattus norvegicus [25]) was “Active”, the Activity (Rattus norvegicus [26]) was “Active” and the Activity (Rattus norvegicus [27]) was “inactive”. For the same compound, the Activity (Rattus norvegicus [28]) was “inactive”.
`COc1ccc(C(=O)C2=C(c3ccc(OC)cc3)CCc3ccccc32)cc1` was tested, and the Activity (Rattus norvegicus [25]) was “inactive” and the Activity (Rattus norvegicus [26]; in the assay text read “at 1 mg” for “at 1 ug”) was “inactive”.
In the case of `COc1ccc(C(=O)C2C(c3ccc(OC)cc3)=CCc3ccccc32)cc1` (configuration not stated), the Activity (Rattus norvegicus [25]) was “inactive” and the Activity (Rattus norvegicus [26]) was “inactive”.
